{
  "source": "ChEMBL document CHEMBL3774372",
  "about": "“Design, physico-chemical properties and biological evaluation of some new N-[(phenoxy)alkyl]- and N-{2-[2-(phenoxy)ethoxy]ethyl}aminoalkanols as anticonvulsant agents” (Bioorg Med Chem, 2016)",
  "key": {"Mus musculus [1]": {"tested_on": "Mus musculus", "experiment": "Anticonvulsant activity in mouse assessed as protection against 6 Hz psychomotor seizure at 50 mg/kg, ip after 0.5 hrs", "format": "functional, organism-based", "outline": "(§1)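 Suspension in 0.5% methylcellulose given ip to mice; corneal stimulation with 0.2 ms monopolar rectangular pulses at 6 Hz for 3 s from a constant current device, mice restrained then released to observation cage. Protected if normal exploratory behaviour resumed within 10 s of stimulation. Scored as protected/tested, 4 mice per group.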"}, "Mus musculus [2]": {"tested_on": "Mus musculus", "experiment": "Neurotoxicity in mouse at 100 mg/kg, ip after 0.5 hrs by rotarod test", "format": "toxicity, organism-based", "details": "in vivo", "outline": "(§2)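 Mice were dosed ip with compound suspended in 0.5% methylcellulose. Rotarod: a 1 in. knurled rod turning at 6 rpm. Neurotoxicity was scored as failure to stay on the rod for at least 1 min in each of three trials. Results are given as the number of animals affected out of the number tested.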"}, "Mus musculus [3]": {"tested_on": "Mus musculus", "experiment": "Neurotoxicity in mouse at 100 mg/kg, ip after 1 hr by rotarod test", "format": "toxicity, organism-based", "details": "in vivo", "outline": "as §2"}, "Mus musculus [4]": {"tested_on": "Mus musculus", "experiment": "Anticonvulsant activity in mouse assessed as protection against maximal electric shock-induced seizures at 100 mg/kg, ip measured after 1 hr", "format": "functional, organism-based", "outline": "(§3)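 Mice dosed ip with suspension in 0.5% methylcellulose; maximal electroshock applied at the listed time after dosing. Protection = abolition of hindlimb tonic extension component of seizure; reported as animals protected/animals tested.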"}, "Mus musculus [5]": {"tested_on": "Mus musculus", "experiment": "Anticonvulsant activity in mouse assessed as protection against 6 Hz psychomotor seizure at 50 mg/kg, ip after 4 hrs", "format": "functional, organism-based", "outline": "as §1"}, "Mus musculus [6]": {"tested_on": "Mus musculus", "experiment": "Neurotoxicity in mouse at 100 mg/kg, ip after […] by rotarod test", "format": "toxicity, organism-based", "details": "in vivo"}, "Mus musculus [7]": {"tested_on": "Mus musculus", "experiment": "Anticonvulsant activity in mouse assessed as protection against maximal electric shock-induced seizures at 100 mg/kg, ip measured after 4 hrs", "format": "functional, organism-based", "outline": "as §3"}, "Mus musculus [8]": {"tested_on": "Mus musculus", "experiment": "Neurotoxicity in mouse at 100 mg/kg, ip after 4 hrs by rotarod test", "format": "toxicity, organism-based", "details": "in vivo", "outline": "as §2"}, "Mus musculus [9]": {"tested_on": "Mus musculus", "experiment": "Anticonvulsant activity in mouse assessed as protection against maximal electric shock-induced seizures at 100 mg/kg, ip measured after […]", "format": "functional, organism-based"}, "Mus musculus [10]": {"tested_on": "Mus musculus", "experiment": "Neurotoxicity in mouse at 50 mg/kg, ip after 0.5 hrs by rotarod test", "format": "toxicity, organism-based", "details": "in vivo", "outline": "as §2"}, "Mus musculus [11]": {"tested_on": "Mus musculus", "experiment": "Anticonvulsant activity in mouse assessed as protection against 6 Hz psychomotor seizure at 50 mg/kg, ip after 1 hr", "format": "functional, organism-based", "outline": "as §1"}, "Mus musculus [12]": {"tested_on": "Mus musculus", "experiment": "Anticonvulsant activity in mouse assessed as protection against 6 Hz psychomotor seizure at 50 mg/kg, ip after 2 hrs", "format": "functional, organism-based", "outline": "as §1"}, "Mus musculus [13]": {"tested_on": "Mus musculus", "experiment": "Anticonvulsant activity in mouse assessed as protection against maximal electric shock-induced seizures at 100 mg/kg, ip measured after 0.5 hrs", "format": "functional, organism-based", "outline": "as §3"}, "Mus musculus [14]": {"tested_on": "Mus musculus", "experiment": "Neurotoxicity in mouse at 50 mg/kg, ip after 4 hrs by rotarod test", "format": "toxicity, organism-based", "details": "in vivo", "outline": "as §2"}, "Mus musculus [15]": {"tested_on": "Mus musculus", "experiment": "Neurotoxicity in mouse at 50 mg/kg, ip after 1 hr by rotarod test", "format": "toxicity, organism-based", "details": "in vivo", "outline": "as §2"}, "Mus musculus [16]": {"tested_on": "Mus musculus", "experiment": "Neurotoxicity in mouse at 50 mg/kg, ip after 2 hrs by rotarod test", "format": "toxicity, organism-based", "details": "in vivo", "outline": "as §2"}, "Mus musculus [17]": {"tested_on": "Mus musculus", "experiment": "Neurotoxicity in mouse at 30 mg/kg, ip after 0.5 hrs by rotarod test", "format": "toxicity, organism-based", "details": "in vivo", "outline": "as §2"}, "Mus musculus [18]": {"tested_on": "Mus musculus", "experiment": "Anticonvulsant activity in mouse assessed as protection against 6 Hz psychomotor seizure at 100 mg/kg, ip after 2 hrs", "format": "functional, organism-based", "outline": "as §1"}, "Mus musculus [19]": {"tested_on": "Mus musculus", "experiment": "Anticonvulsant activity in mouse assessed as protection against 6 Hz psychomotor seizure at 100 mg/kg, ip after 1 hr", "format": "functional, organism-based", "outline": "as §1"}, "Mus musculus [20]": {"tested_on": "Mus musculus", "experiment": "Anticonvulsant activity in mouse assessed as protection against subcutaneous pentylenetetrazol-induced seizures at 100 mg/kg, ip measured after 4 hrs", "format": "functional, organism-based", "outline": "(§4)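 Mice dosed ip as 0.5% methylcellulose suspension; pentylenetetrazole 85 mg/kg in 0.9% NaCl injected subcutaneously into posterior midline, animals watched at least 30 min. Protection = no threshold seizure (single clonic spasm episode lasting ≥5 s); scored protected/tested.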"}, "Mus musculus [21]": {"tested_on": "Mus musculus", "experiment": "Neurotoxicity in mouse at 300 mg/kg, ip after 4 hrs by rotarod test", "format": "toxicity, organism-based", "details": "in vivo", "outline": "as §2"}, "Mus musculus [22]": {"tested_on": "Mus musculus", "experiment": "Anticonvulsant activity in mouse assessed as protection against 6 Hz psychomotor seizure at 100 mg/kg, ip after […]", "format": "functional, organism-based"}, "Mus musculus [23]": {"tested_on": "Mus musculus", "experiment": "Anticonvulsant activity in mouse assessed as protection against maximal electric shock-induced seizures at 30 mg/kg, ip measured after 0.5 hrs", "format": "functional, organism-based", "outline": "as §3"}, "Mus musculus [24]": {"tested_on": "Mus musculus", "experiment": "Anticonvulsant activity in mouse assessed as protection against subcutaneous pentylenetetrazol-induced seizures at 30 mg/kg, ip measured after 4 hrs", "format": "functional, organism-based", "outline": "as §4"}, "Mus musculus [25]": {"tested_on": "Mus musculus", "experiment": "Anticonvulsant activity in mouse assessed as protection against 6 Hz psychomotor seizure at 100 mg/kg, ip after 4 hrs", "format": "functional, organism-based", "outline": "as §1"}, "Mus musculus [26]": {"tested_on": "Mus musculus", "experiment": "Neurotoxicity in mouse at 30 mg/kg, ip after 4 hrs by rotarod test", "format": "toxicity, organism-based", "details": "in vivo", "outline": "as §2"}, "Mus musculus [27]": {"tested_on": "Mus musculus", "experiment": "Neurotoxicity in mouse at 300 mg/kg, ip after 0.5 hrs by rotarod test", "format": "toxicity, organism-based", "details": "in vivo", "outline": "as §2"}, "Mus musculus [28]": {"tested_on": "Mus musculus", "experiment": "Anticonvulsant activity in mouse assessed as protection against maximal electric shock-induced seizures at 30 mg/kg, ip measured after 4 hrs", "format": "functional, organism-based", "outline": "as §3"}, "Mus musculus [29]": {"tested_on": "Mus musculus", "experiment": "Anticonvulsant activity in mouse assessed as protection against subcutaneous pentylenetetrazol-induced seizures at 30 mg/kg, ip measured after 0.5 hrs", "format": "functional, organism-based", "outline": "as §4"}},
  "note": "The source made the active and inactive calls.",
  "data": [
    {"smiles": "Cc1cccc(OCCN[C@@H]2CCCC[C@H]2O)c1C", "note": "(racemic)", "values": [
      {"measurement": "Activity", "setting": "Mus musculus [1]", "value": "inactive"},
      {"measurement": "Activity", "setting": "Mus musculus [2]", "value": "Toxic"},
      {"measurement": "Activity", "setting": "Mus musculus [3]", "value": "Toxic"},
      {"measurement": "Activity", "setting": "Mus musculus [4]", "value": "Active"},
      {"measurement": "Activity", "setting": "Mus musculus [5]", "value": "inactive"},
      {"measurement": "Activity", "setting": "Mus musculus [6]", "value": "Toxic"},
      {"measurement": "Activity", "setting": "Mus musculus [7]", "value": "inactive"},
      {"measurement": "Activity", "setting": "Mus musculus [8]", "value": "Non-toxic"},
      {"measurement": "Activity", "setting": "Mus musculus [9]", "value": "Active"},
      {"measurement": "Activity", "setting": "Mus musculus [10]", "value": "Non-toxic"},
      {"measurement": "Activity", "setting": "Mus musculus [11]", "value": "inactive"},
      {"measurement": "Activity", "setting": "Mus musculus [12]", "value": "inactive"},
      {"measurement": "Activity", "setting": "Mus musculus [13]", "value": "Active"},
      {"measurement": "Activity", "setting": "Mus musculus [14]", "value": "Non-toxic"},
      {"measurement": "Activity", "setting": "Mus musculus [15]", "value": "Non-toxic"},
      {"measurement": "Activity", "setting": "Mus musculus [16]", "value": "Non-toxic"}
    ]},
    {"smiles": "Cc1cccc(OCCOCCNC(C)CO)c1C", "note": "(stereo not drawn)", "values": [
      {"measurement": "Activity", "setting": "Mus musculus [17]", "value": "Non-toxic"},
      {"measurement": "Activity", "setting": "Mus musculus [18]", "value": "inactive"},
      {"measurement": "Activity", "setting": "Mus musculus [19]", "value": "Active"},
      {"measurement": "Activity", "setting": "Mus musculus [2]", "value": "Toxic"},
      {"measurement": "Activity", "setting": "Mus musculus [20]", "value": "inactive"},
      {"measurement": "Activity", "setting": "Mus musculus [6]", "value": "Toxic"},
      {"measurement": "Activity", "setting": "Mus musculus [21]", "value": "Non-toxic"},
      {"measurement": "Activity", "setting": "Mus musculus [7]", "value": "inactive"},
      {"measurement": "Activity", "setting": "Mus musculus [8]", "value": "Non-toxic"},
      {"measurement": "Activity", "setting": "Mus musculus [22]", "value": "Active"},
      {"measurement": "Activity", "setting": "Mus musculus [23]", "value": "inactive"},
      {"measurement": "Activity", "setting": "Mus musculus [24]", "value": "inactive"},
      {"measurement": "Activity", "setting": "Mus musculus [25]", "value": "inactive"},
      {"measurement": "Activity", "setting": "Mus musculus [26]", "value": "Non-toxic"},
      {"measurement": "Activity", "setting": "Mus musculus [27]", "value": "Toxic"},
      {"measurement": "Activity", "setting": "Mus musculus [28]", "value": "inactive"},
      {"measurement": "Activity", "setting": "Mus musculus [29]", "value": "inactive"}
    ]}
  ]
}
